Reference: ChEMBL document CHEMBL1806465, “Synthesis and biological evaluation of 4-nitro-substituted 1,3-diaryltriazenes as a novel class of potent antitumor agents” (Eur J Med Chem, 2011)
≈ marks a conversion by molar mass, not a printed value. Calls of active or inactive are those of the source. The calls are words filed in the database; no cut-off is given here.

Legend:
[1] = Solubility of the compound in water; type: physicochemical; conditions: buffer
HeLa = assay: Cytotoxicity against human HeLa cells after 72 hrs by MTT assay; type: functional, cell-based
[2] = Solubility of the compound in DMSO; type: physicochemical
[3] = Stability of the compound in DMSO after 26.25 hrs by LC/MS/MS analysis in presence of 10% FBS; type: physicochemical; conditions: cattle; for remaining at 26.25 h: DMSO with 10% FBS, read-out: Stability; for Stability: 26.25 h
Nucleic Acid = assay: Binding affinity to calf thymus DNA assessed as change in melting temperature at compound to DNA ratio of 0.3; type: nucleic-acid assay; conditions: Bos taurus
Procedure, shortened: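 ct-DNA sonicated, filtered, in Na-cacodylate buffer pH 7, I = 0.05 mol dm-3, 2 x 10^-5 mol dm-3 (as phosphate, ε260 = 6600); compound/DNA ratio 0.3. Absorbance at 260 nm followed versus temperature, compound absorbance subtracted, curves normalized. Tm taken from first-derivative maximum, confirmed by tangent method; ΔTm = Tm(complex) − Tm(free DNA), mean of ≥2 runs, error ±0.5 °C.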

L1210 = assay: Cytotoxicity against mouse L1210 cells at 32 uM; type: functional

Structure (SMILES): O=[N+]([O-])c1ccc(/N=N/Nc2ccc([N+](=O)[O-])cc2F)c(F)c1
- solubility [1]: Insoluble

Structure (SMILES): COc1cc(/C=C/C(=O)N(/N=N/c2ccc(Cl)c(C(F)(F)F)c2)c2ccc(Cl)c(C(F)(F)F)c2)ccc1OC(C)=O
- Activity (HeLa): inactive
- solubility [2]: 16.8 µM (≈ 10.4 µg/mL)

Structure (SMILES): O=C(c1ccccc1)N(/N=N/c1ccc([N+](=O)[O-])cc1C(F)(F)F)c1ccc([N+](=O)[O-])cc1C(F)(F)F
- remaining at 26.25 h [3]: 63%
- IC50 (HeLa): 0.6 µM

Structure (SMILES): CC(=O)OCC(=O)N(/N=N/c1ccc([N+](=O)[O-])cc1Cl)c1ccc([N+](=O)[O-])cc1Cl
- IC50 (HeLa): 0.35 µM

Structure (SMILES): O=[N+]([O-])c1ccc(/N=N/Nc2ccc([N+](=O)[O-])cc2C(F)(F)F)c(C(F)(F)F)c1
- Stability [3]: Stable
- solubility [1]: Insoluble

Structure (SMILES): Clc1ccc(Cl)c(/N=N/Nc2cc(Cl)ccc2Cl)c1
- Activity (HeLa): inactive
- solubility [2]: 37.3 µM (≈ 12.5 µg/mL)

Structure (SMILES): CC(=O)N(/N=N/c1cccc(F)c1)c1cccc(F)c1
- Activity (HeLa): inactive
- solubility [2]: 182 µM (≈ 50 µg/mL)

Structure (SMILES): O=C(c1ccccc1F)N(/N=N/c1ccc([N+](=O)[O-])cc1C(F)(F)F)c1ccc([N+](=O)[O-])cc1C(F)(F)F
- IC50 (HeLa): 0.8 µM

Structure (SMILES): O=C(Cc1ccccc1)N(/N=N/c1ccc([N+](=O)[O-])cc1Cl)c1ccc([N+](=O)[O-])cc1Cl
- IC50 (HeLa): 0.53 µM

Structure (SMILES): O=C(c1ccccc1C(F)(F)F)N(/N=N/c1ccc([N+](=O)[O-])cc1C(F)(F)F)c1ccc([N+](=O)[O-])cc1C(F)(F)F
- IC50 (HeLa): 5.35 µM

Structure (SMILES): CC(=O)Oc1ccc(/C=C/C(=O)N(/N=N/c2cccc(F)c2)c2cccc(F)c2)cc1OC(C)=O
- Activity (HeLa): inactive
- solubility [2]: 52.1 µM (≈ 25 µg/mL)

Structure (SMILES): O=C(c1cccc(F)c1)N(/N=N/c1ccc([N+](=O)[O-])cc1Cl)c1ccc([N+](=O)[O-])cc1Cl
- IC50 (HeLa): 2.5 µM

Structure (SMILES): O=C(c1cccc(C(F)(F)F)c1)N(/N=N/c1ccc([N+](=O)[O-])cc1C(F)(F)F)c1ccc([N+](=O)[O-])cc1C(F)(F)F
- IC50 (HeLa): 0.75 µM

Structure (SMILES): O=[N+]([O-])c1ccc(/N=N/Nc2ccc([N+](=O)[O-])cc2Br)c(Br)c1
- IC50 (HeLa): 0.94 µM
- solubility [1]: Insoluble

Structure (SMILES): O=C(CCl)N(/N=N/c1ccc([N+](=O)[O-])cc1C(F)(F)F)c1ccc([N+](=O)[O-])cc1C(F)(F)F
- IC50 (HeLa): 0.8 µM

Structure (SMILES): Clc1cc(Cl)c(/N=N/Nc2cc(Cl)c(Cl)cc2Cl)cc1Cl
- Activity (HeLa): inactive
- solubility [2]: 41.3 µM (≈ 16.7 µg/mL)

Structure (SMILES): O=C(c1ccccc1C(F)(F)F)N(/N=N/c1ccc([N+](=O)[O-])cc1Cl)c1ccc([N+](=O)[O-])cc1Cl
- IC50 (HeLa): 10.6 µM

Structure (SMILES): Fc1ccc(/N=N/Nc2ccc(F)cc2F)c(F)c1
- Activity (HeLa): inactive
- solubility [2]: 186 µM (≈ 50 µg/mL)

Structure (SMILES): CC(=O)OCC(=O)N(/N=N/c1ccc([N+](=O)[O-])cc1Br)c1ccc([N+](=O)[O-])cc1Br
- IC50 (HeLa): 0.49 µM

Structure (SMILES): O=C(c1ccc(C(F)(F)F)cc1)N(/N=N/c1ccc([N+](=O)[O-])cc1C(F)(F)F)c1ccc([N+](=O)[O-])cc1C(F)(F)F
- IC50 (HeLa): 0.69 µM

Structure (SMILES): O=C(c1ccccc1F)N(/N=N/c1ccc([N+](=O)[O-])cc1Br)c1ccc([N+](=O)[O-])cc1Br
- IC50 (HeLa): 1.2 µM

Structure (SMILES): COc1cc(/C=C/C(=O)N(/N=N/c2cc(C(F)(F)F)ccc2Cl)c2cc(C(F)(F)F)ccc2Cl)ccc1OC(C)=O
- Activity (HeLa): inactive
- solubility [2]: 40.3 µM (≈ 25 µg/mL)

Structure (SMILES): CCOC(=O)CC(=O)N(/N=N/c1ccc([N+](=O)[O-])cc1C(F)(F)F)c1ccc([N+](=O)[O-])cc1C(F)(F)F
- IC50 (HeLa): 0.3 µM

Structure (SMILES): O=C(c1ccc(F)cc1)N(/N=N/c1ccc([N+](=O)[O-])cc1C(F)(F)F)c1ccc([N+](=O)[O-])cc1C(F)(F)F
- IC50 (HeLa): 1 µM

Structure (SMILES): O=C(c1cccc(F)c1)N(/N=N/c1ccc([N+](=O)[O-])cc1C(F)(F)F)c1ccc([N+](=O)[O-])cc1C(F)(F)F
- IC50 (HeLa): 0.88 µM

Structure (SMILES): CC(=O)N(/N=N/c1ccc(Cl)c(C(F)(F)F)c1)c1ccc(Cl)c(C(F)(F)F)c1
- IC50 (HeLa): 50.6 µM

Structure (SMILES): O=C(c1ccccc1)N(/N=N/c1ccc([N+](=O)[O-])cc1Cl)c1ccc([N+](=O)[O-])cc1Cl
- remaining at 26.25 h [3]: 9%
- IC50 (HeLa): 0.59 µM

Structure (SMILES): CC(=O)N(/N=N/c1ccc([N+](=O)[O-])cc1)c1ccc([N+](=O)[O-])cc1
- IC50 (HeLa): 63 µM

Structure (SMILES): COc1ccc(/C=C/C(=O)N(/N=N/c2cc(C(F)(F)F)ccc2Cl)c2cc(C(F)(F)F)ccc2Cl)c(OC)c1
- Activity (HeLa): inactive
- solubility [2]: 84.4 µM (≈ 50 µg/mL)

Structure (SMILES): O=C(c1ccc(F)cc1)N(/N=N/c1ccc([N+](=O)[O-])cc1Br)c1ccc([N+](=O)[O-])cc1Br
- IC50 (HeLa): 0.58 µM

Structure (SMILES): O=C(c1ccccc1F)N(/N=N/c1ccc([N+](=O)[O-])cc1Cl)c1ccc([N+](=O)[O-])cc1Cl
- IC50 (HeLa): 2.35 µM

Structure (SMILES): O=C(c1ccc(C(F)(F)F)cc1)N(/N=N/c1ccc([N+](=O)[O-])cc1Cl)c1ccc([N+](=O)[O-])cc1Cl
- IC50 (HeLa): 1.06 µM

Structure (SMILES): O=[N+]([O-])c1ccc(/N=N/Nc2ccc([N+](=O)[O-])cc2Cl)c(Cl)c1
- Stability [3]: Stable
- IC50 (HeLa): 3.01 µM
- solubility [1]: Insoluble
- Activity (Nucleic Acid): inactive

Structure (SMILES): O=C(c1ccccc1C(F)(F)F)N(/N=N/c1ccc([N+](=O)[O-])cc1Br)c1ccc([N+](=O)[O-])cc1Br
- IC50 (HeLa): 13.3 µM

Structure (SMILES): COc1ccc(/C=C/C(=O)N(/N=N/c2cc(C(F)(F)F)ccc2Cl)c2cc(C(F)(F)F)ccc2Cl)cc1OC
- Activity (HeLa): inactive
- solubility [2]: 28.1 µM (≈ 16.6 µg/mL)

Structure (SMILES): O=C(c1ccccc1)N(/N=N/c1ccc([N+](=O)[O-])cc1Br)c1ccc([N+](=O)[O-])cc1Br
- IC50 (HeLa): 1.53 µM

Structure (SMILES): O=C(c1cccc(C(F)(F)F)c1)N(/N=N/c1ccc([N+](=O)[O-])cc1Br)c1ccc([N+](=O)[O-])cc1Br
- IC50 (HeLa): 1.12 µM

Structure (SMILES): O=C(CCl)N(/N=N/c1ccc([N+](=O)[O-])cc1Cl)c1ccc([N+](=O)[O-])cc1Cl
- IC50 (HeLa): 0.55 µM

Structure (SMILES): Fc1ccc(/N=N/Nc2ccc(F)c(F)c2)cc1F
- Activity (HeLa): inactive
- solubility [2]: 186 µM (≈ 50 µg/mL)

Structure (SMILES): O=C(c1cccc(C(F)(F)F)c1)N(/N=N/c1ccc([N+](=O)[O-])cc1Cl)c1ccc([N+](=O)[O-])cc1Cl
- IC50 (HeLa): 1.18 µM

Structure (SMILES): CC(=O)NCC(=O)O.N=C(N)c1ccc(/N=N/Nc2ccc(C(=N)N)cc2)cc1 [DIMINAZEN ACETURATE]
- IC50 (HeLa): 183 µM
- Activity (L1210): 50%

Structure (SMILES): O=[N+]([O-])c1ccc(N=NNc2ccc([N+](=O)[O-])cc2)cc1
- solubility [2]: 43.5 µM (≈ 12.5 µg/mL)

Structure (SMILES): CC(=O)Oc1ccc(/C=C/C(=O)N(/N=N/c2ccc(Cl)c(C(F)(F)F)c2)c2ccc(Cl)c(C(F)(F)F)c2)cc1OC(C)=O
- IC50 (HeLa): 43 µM

Structure (SMILES): FC(F)(F)c1cc(Cl)ccc1/N=N/Nc1ccc(Cl)cc1C(F)(F)F
- Activity (HeLa): inactive
- solubility [2]: 62.2 µM (≈ 25 µg/mL)

Structure (SMILES): CC(=O)N(/N=N/c1ccc([N+](=O)[O-])cc1C(F)(F)F)c1ccc([N+](=O)[O-])cc1C(F)(F)F
- remaining at 26.25 h [3]: 51%

Structure (SMILES): Clc1ccc(/N=N/Nc2ccc(Cl)c(Cl)c2)cc1Cl
- solubility [2]: 74.6 µM (≈ 25 µg/mL)

Structure (SMILES): O=[N+]([O-])c1ccc(/N=N/Nc2ccc([N+](=O)[O-])cc2)cc1
- Activity (HeLa): inactive

Structure (SMILES): Fc1cccc(/N=N/Nc2cccc(F)c2)c1
- Activity (HeLa): inactive
- solubility [2]: 214 µM (≈ 50 µg/mL)

Structure (SMILES): COC(=O)N(/N=N/c1ccc([N+](=O)[O-])cc1Cl)c1ccc([N+](=O)[O-])cc1Cl
- IC50 (HeLa): 0.98 µM

Structure (SMILES): COc1cc(/C=C/C(=O)N(/N=N/c2cc(C(F)(F)F)ccc2Cl)c2cc(C(F)(F)F)ccc2Cl)cc(OC)c1
- Activity (HeLa): inactive
- solubility [2]: 24.1 µM (≈ 14.3 µg/mL)
